Results from ChEMBL document CHEMBL1145212, “Fluorinated diaryl sulfides as serotonin transporter ligands: synthesis, structure-activity relationship study, and in vivo evaluation of fluorine-18-labeled compounds as PET imaging agents” (J Med Chem, 2005).

Experiments:
[1] = tested on: Rattus norvegicus; test: Biodistribution of [18F]AFE in rat frontal cortex at 10 min postinjection in vivo; assay type: ADME, organism-based
In short: (§1)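 Male Sprague-Dawley rats, three per group, received ~20 µCi of the F-18 radioligand in saline by tail-vein injection. Rats were anesthetized with CO2 and decapitated at 10, 30, 60, 90 or 120 min. Blood and brain regions were weighed and gamma-counted. %ID/g was decay- and tail-residual-corrected against F-18 standards made from the injectate and reported as mean ± SD.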

[2] = tested on: Rattus norvegicus; test: Biodistribution of [18F]-AFE in rat frontal cortex at 30 min postinjection in vivo; assay type: ADME, organism-based; settings: 0.5 h
In short: (§2)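 Male Sprague-Dawley rats, three per time point, received the F-18 radioligand in saline (~20 µCi per rat at injection) by tail vein. Under CO2 anesthesia they were decapitated at 10, 30, 60, 90 or 120 min. Blood and dissected brain regions were weighed and gamma counted. Activity was decay-corrected, and injected dose was corrected for tail residual activity. Uptake was expressed as %ID/g versus injectate standards, mean ± SD.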

[3] = tested on: Rattus norvegicus; test: Biodistribution of [18F]AFE in rat frontal cortex at 60 min postinjection in vivo; assay type: ADME, organism-based; settings: 1 h; in short: as §1
[4] = tested on: Rattus norvegicus; test: Biodistribution of [18F]AFE in rat frontal cortex at 90 min postinjection in vivo; assay type: ADME, organism-based; settings: 1.5 h; in short: as §1
[5] = tested on: Rattus norvegicus; test: Biodistribution of [18F]AFE in rat frontal cortex at 120 min postinjection in vivo; assay type: ADME, organism-based; settings: 2 h; in short: as §1
[6] = tested on: Rattus norvegicus; test: Biodistribution of [18F]AFE in rat blood at 120 min postinjection in vivo; assay type: ADME, organism-based; settings: 2 h; in short: as §1
[7] = tested on: Rattus norvegicus; test: Biodistribution of [18F]-AFE in rat striatum at 10 min postinjection in vivo; assay type: ADME, organism-based; in short: as §2
[8] = tested on: Rattus norvegicus; test: Biodistribution of [18F]AFE in rat striatum at 30 min postinjection in vivo; assay type: ADME, organism-based; settings: 0.5 h; in short: as §1
[9] = tested on: Rattus norvegicus; test: Biodistribution of [18F]-AFE in rat striatum at 90 min postinjection in vivo; assay type: ADME, organism-based; settings: 1.5 h; in short: as §2
[10] = tested on: Rattus norvegicus; test: Biodistribution of [18F]AFE in rat thalamus at 10 min postinjection in vivo; assay type: ADME, organism-based; in short: as §1
[11] = tested on: Rattus norvegicus; test: Biodistribution of [18F]AFE in rat thalamus at 30 min postinjection in vivo; assay type: ADME, organism-based; settings: 0.5 h; in short: as §1
[12] = tested on: Rattus norvegicus; test: Biodistribution of [18F]AFE in rat thalamus at 60 min postinjection in vivo; assay type: ADME, organism-based; settings: 1 h; in short: as §1
[13] = organism: Rattus norvegicus; test: Specific binding of [18F]AFA in striatum of rat pretreated with compound 7e; n=3; assay type: functional
[14] = organism: Rattus norvegicus; test: Specific binding of [18F]-AFA in thalamus of rat pretreated with compound 7e; n=3; assay type: functional
[15] = organism: Rattus norvegicus; test: Specific binding of [18F]AFA in hippocampus of rat pretreated with compound 7e; n=3; assay type: functional
[16] = organism: Rattus norvegicus; test: Specific binding of [18F]AFA in hypothalamus of rat pretreated with compound 7e; n=3; assay type: functional
[17] = organism: Rattus norvegicus; test: Specific binding of [18F]AFA in frontal cortex of rat pretreated with compound 7e; n=3; assay type: functional
[18] = tested on: Rattus norvegicus; test: Biodistribution of [18F]AFE in rat hypothalamus at 120 min postinjection in vivo; assay type: ADME, organism-based; settings: 2 h; in short: as §1
[19] = tested on: Rattus norvegicus; test: Biodistribution of [18F]AFE in rat blood at 10 min postinjection in vivo; assay type: ADME, organism-based; in short: as §1
[20] = tested on: Rattus norvegicus; test: Biodistribution of [18F]-AFE in rat blood at 30 min postinjection in vivo; assay type: ADME, organism-based; settings: 0.5 h; in short: as §2
[21] = tested on: Rattus norvegicus; test: Biodistribution of [18F]AFE in rat blood at 60 min postinjection in vivo; assay type: ADME, organism-based; settings: 1 h; in short: as §1
[22] = tested on: Rattus norvegicus; test: Biodistribution of [18F]AFE in rat blood at 90 min postinjection in vivo; assay type: ADME, organism-based; settings: 1.5 h; in short: as §1
[23] = tested on: Rattus norvegicus; test: Biodistribution of [18F]-AFE in rat striatum 60 min postinjection in vivo; assay type: ADME, organism-based; settings: 1 h; in short: as §2
[24] = tested on: Rattus norvegicus; test: Biodistribution of [18F]-AFE in rat cerebellum at 120 min postinjection in vivo; assay type: ADME, organism-based; settings: 2 h; in short: as §2
[25] = tested on: Rattus norvegicus; test: Biodistribution of [18F]AFE in rat hippocampus at 10 min postinjection in vivo; assay type: ADME, organism-based; in short: as §1
[26] = tested on: Rattus norvegicus; test: Biodistribution of [18F]AFE in rat hippocampus at 30 min postinjection in vivo; assay type: ADME, organism-based; settings: 0.5 h; in short: as §1
[27] = tested on: Rattus norvegicus; test: Biodistribution of [18F]AFE in rat hippocampus at 60 min postinjection in vivo; assay type: ADME, organism-based; settings: 1 h; in short: as §1
[28] = tested on: Rattus norvegicus; test: Biodistribution of [18F]AFE in rat hippocampus at 90 min postinjection in vivo; assay type: ADME, organism-based; settings: 1.5 h; in short: as §1
[29] = tested on: Rattus norvegicus; test: Biodistribution of [18F]AFE in rat hippocampus at 120 min postinjection in vivo; assay type: ADME, organism-based; settings: 2 h; in short: as §1
[30] = tested on: Rattus norvegicus; test: Biodistribution of [18F]AFE in rat hypothalamus at 10 min postinjection in vivo; assay type: ADME, organism-based; in short: as §1
[31] = tested on: Rattus norvegicus; test: Biodistribution of [18F]AFE in rat hypothalamus at 30 min postinjection in vivo; assay type: ADME, organism-based; settings: 0.5 h; in short: as §1
[32] = tested on: Rattus norvegicus; test: Biodistribution of [18F]AFE in rat hypothalamus at 90 min postinjection in vivo; assay type: ADME, organism-based; settings: 1.5 h; in short: as §1
[33] = tested on: Rattus norvegicus; test: Biodistribution of [18F]AFE in rat striatum at 120 min postinjection in vivo; assay type: ADME, organism-based; settings: 2 h; in short: as §1
[34] = tested on: Rattus norvegicus; test: Biodistribution of [18F]AFE in rat thalamus at 120 min postinjection in vivo; assay type: ADME, organism-based; settings: 2 h; in short: as §1
[35] = tested on: Rattus norvegicus; test: Biodistribution of [18F]AFE in rat cerebellum at 10 min postinjection in vivo; assay type: ADME, organism-based; in short: as §1
[36] = tested on: Rattus norvegicus; test: Biodistribution of [18F]-AFE in rat cerebellum at 30 min postinjection in vivo; assay type: ADME, organism-based; settings: 0.5 h; in short: as §2
[37] = tested on: Rattus norvegicus; test: Biodistribution of [18F]AFE in rat cerebellum at 60 min postinjection in vivo; assay type: ADME, organism-based; settings: 1 h; in short: as §1
[38] = tested on: Rattus norvegicus; test: Biodistribution of [18F]AFE in rat cerebellum at 90 min postinjection in vivo; assay type: ADME, organism-based; settings: 1.5 h; in short: as §1
[39] = tested on: Rattus norvegicus; test: Biodistribution of [18F]AFE in rat thalamus at 90 min postinjection in vivo; assay type: ADME, organism-based; settings: 1.5 h; in short: as §1
[40] = tested on: Rattus norvegicus; test: Biodistribution of [18F]AFE in rat hypothalamus at 60 min postinjection in vivo; assay type: ADME, organism-based; settings: 1 h; in short: as §1

Biodistribution [1]: 0.62 %ID/g
Biodistribution [2]: 0.32 %ID/g
Biodistribution [3]: 0.19 %ID/g
Biodistribution [4]: 0.08 %ID/g
Biodistribution [5]: 0.06 %ID/g
Biodistribution [6]: 0.02 %ID/g
Biodistribution [7]: 0.51 %ID/g
Biodistribution [8]: 0.33 %ID/g
Biodistribution [9]: 0.1 %ID/g
Biodistribution [10]: 0.58 %ID/g
Biodistribution [11]: 0.39 %ID/g
Biodistribution [12]: 0.27 %ID/g
Biodistribution [18]: 0.1 %ID/g
Biodistribution [19]: 0.25 %ID/g
Biodistribution [20]: 0.13 %ID/g
Biodistribution [21]: 0.07 %ID/g
Biodistribution [22]: 0.04 %ID/g
Biodistribution [23]: 0.21 %ID/g
Biodistribution [24]: 0.02 %ID/g
Biodistribution [25]: 0.38 %ID/g
Biodistribution [26]: 0.27 %ID/g
Biodistribution [27]: 0.17 %ID/g
Biodistribution [28]: 0.09 %ID/g
Biodistribution [29]: 0.07 %ID/g
Biodistribution [30]: 0.51 %ID/g
Biodistribution [31]: 0.41 %ID/g
Biodistribution [32]: 0.14 %ID/g
Biodistribution [33]: 0.08 %ID/g
Biodistribution [34]: 0.13 %ID/g
Biodistribution [35]: 0.28 %ID/g
Biodistribution [36]: 0.13 %ID/g
Biodistribution [37]: 0.06 %ID/g
Biodistribution [38]: 0.03 %ID/g
Biodistribution [39]: 0.17 %ID/g
Biodistribution [40]: 0.24 %ID/g
SMILES: CN(C)Cc1ccccc1Sc1ccc(CC[18F])cc1N
Specific binding [13]: 0.61 %ID/g
Specific binding [14]: 1.06 %ID/g
Specific binding [15]: 0.65 %ID/g
Specific binding [16]: 1.21 %ID/g
Specific binding [17]: 0.48 %ID/g
